Experimental data reported in ChEMBL document CHEMBL1240435, “Synthesis of some 3-substituted amino-4,5-tetramethylene thieno[2,3-d][ 1,2,3]-triazin-4(3H)-ones as potential antimicrobial agents” (2010).
≈ marks a conversion by molar mass, not a printed value.

Key:
Aspergillus niger [1] = test: Antifungal activity against Aspergillus niger after 48 hrs by tube dilution method; format: functional
Candida albicans [2] = test: Antifungal activity against Candida albicans at 50 ug/ml after 48 hrs by agar cup diffusion method; format: functional; settings: read-out: IZ
Salmonella typhi [3] = test: Antibacterial activity against Salmonella typhi after 24 hrs by tube dilution method; format: functional, Salmonella enterica subsp. enterica serovar Typhi; settings: Salmonella enterica
Staphylococcus aureus [4] = test: Antibacterial activity against Staphylococcus aureus at 50 ug/ml after 24 hrs by agar cup diffusion method; format: functional; settings: read-out: IZ
How it was run: (§1)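 Compounds dissolved in DMF. A fresh bacterial subculture in isotonic NaCl was mixed into sterile assay medium at 40–45 °C and poured into Petri dishes. Test solution went into marked wells. Plates stood 5 min, were covered for 1 h, then incubated at 37 °C for 24 h. Inhibition zones were measured as the average of three readings.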

Cryptococcus neoformans [5] = test: Antifungal activity against Cryptococcus neoformans after 48 hrs by tube dilution method; format: functional
Staphylococcus aureus [6] = test: Antibacterial activity against Staphylococcus aureus after 24 hrs by tube dilution method; format: functional
[7] = tested on: Staphylococcus epidermidis; test: Antibacterial activity against Staphylococcus epidermidis after 24 hrs by tube dilution method; format: functional
[8] = tested on: Staphylococcus epidermidis; test: Antibacterial activity against Staphylococcus epidermidis at 50 ug/ml after 24 hrs by agar cup diffusion method; format: functional; settings: read-out: IZ; how it was run: as §1
Escherichia coli [9] = test: Antibacterial activity against Escherichia coli after 24 hrs by tube dilution method; format: functional
Salmonella typhi [10] = test: Antibacterial activity against Salmonella typhi at 50 ug/ml after 24 hrs by agar cup diffusion method; format: functional, Salmonella enterica subsp. enterica serovar Typhi; settings: Salmonella enterica, read-out: IZ
How it was run: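 Agar cup diffusion against an ATCC or IMTECH standard strain. The test compound is dissolved in DMF. A fresh bacterial subculture in isotonic NaCl is mixed into sterile medium at 40–45 °C and poured into plates. Solution is added to marked wells, left 5 min, then covered 1 h. Plates are incubated at 37 °C for 24 h. The inhibition zone is the mean of three readings, with ampicillin as reference.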

Candida albicans [11] = test: Antifungal activity against Candida albicans after 48 hrs by tube dilution method; format: functional
Aspergillus niger [12] = test: Antifungal activity against Aspergillus niger at 50 ug/ml after 48 hrs by agar cup diffusion method; format: functional; settings: read-out: IZ
Escherichia coli [13] = test: Antibacterial activity against Escherichia coli at 50 ug/ml after 24 hrs by agar cup diffusion method; format: functional; settings: read-out: IZ; how it was run: as §1
Cryptococcus neoformans [14] = test: Antifungal activity against Cryptococcus neoformans at 50 ug/ml after 48 hrs by agar cup diffusion method; format: functional; settings: read-out: IZ

Structure (SMILES) | MIC (Aspergillus niger [1]) | zone of inhibition at 50 µg/mL (Candida albicans [2]) | MIC (Salmonella typhi [3]) | zone of inhibition at 50 µg/mL (Staphylococcus aureus [4]) | MIC (Cryptococcus neoformans [5]) | MIC (Staphylococcus aureus [6]) | MIC [7] | zone of inhibition at 50 µg/mL [8] | MIC (Escherichia coli [9]) | zone of inhibition at 50 µg/mL (Salmonella typhi [10]) | MIC (Candida albicans [11]) | zone of inhibition at 50 µg/mL (Aspergillus niger [12]) | zone of inhibition at 50 µg/mL (Escherichia coli [13]) | zone of inhibition at 50 µg/mL (Cryptococcus neoformans [14])
Cc1ccccc1-n1nnc2sc3c(c2c1=O)CCCC3 | 25 µg/mL (≈ 84.1 µM) | 4 mm | 25 µg/mL (≈ 84.1 µM) | 20 mm | 75 µg/mL (≈ 252 µM) | 25 µg/mL (≈ 84.1 µM) | 25 µg/mL (≈ 84.1 µM) | 18 mm | 37.5 µg/mL (≈ 126 µM) | 12 mm | 37.5 µg/mL (≈ 126 µM) | 6 mm | 14 mm | –
Clc1ccc(COC(Cn2ccnc2)c2ccc(Cl)cc2Cl)c(Cl)c1.O=[N+]([O-])O (centres undefined) [MICONAZOLE NITRATE] | 10 µg/mL | 12 mm | – | – | 20 µg/mL | – | – | – | – | – | 12.5 µg/mL | 16 mm | – | 14 mm
Cc1ccc(-n2nnc3sc4c(c3c2=O)CCCC4)cc1 | 25 µg/mL (≈ 84.1 µM) | 5 mm | 25 µg/mL (≈ 84.1 µM) | 28 mm | 75 µg/mL (≈ 252 µM) | 25 µg/mL (≈ 84.1 µM) | 25 µg/mL (≈ 84.1 µM) | 28 mm | 37.5 µg/mL (≈ 126 µM) | 18 mm | 37.5 µg/mL (≈ 126 µM) | 8 mm | 20 mm | 5 mm
O=c1c2c3c(sc2nnn1-c1cccc(Cl)c1)CCCC3 | 12.5 µg/mL (≈ 39.3 µM) | 8 mm | 12.5 µg/mL (≈ 39.3 µM) | 32 mm | 50 µg/mL (≈ 157 µM) | 12.5 µg/mL (≈ 39.3 µM) | 12.5 µg/mL (≈ 39.3 µM) | 30 mm | 25 µg/mL (≈ 78.7 µM) | 24 mm | 25 µg/mL (≈ 78.7 µM) | 13 mm | 26 mm | 8 mm
O=c1[nH]nnc2sc3c(c12)CCCC3 | 37.5 µg/mL (≈ 181 µM) | 3 mm | 37.5 µg/mL (≈ 181 µM) | – | 125 µg/mL (≈ 603 µM) | 37.5 µg/mL (≈ 181 µM) | 37.5 µg/mL (≈ 181 µM) | – | 50 µg/mL (≈ 241 µM) | – | 50 µg/mL (≈ 241 µM) | 4 mm | – | –
Cc1cccc(-n2nnc3sc4c(c3c2=O)CCCC4)c1 | 25 µg/mL (≈ 84.1 µM) | 4 mm | 25 µg/mL (≈ 84.1 µM) | 24 mm | 75 µg/mL (≈ 252 µM) | 25 µg/mL (≈ 84.1 µM) | 25 µg/mL (≈ 84.1 µM) | 20 mm | 37.5 µg/mL (≈ 126 µM) | 14 mm | 37.5 µg/mL (≈ 126 µM) | 8 mm | 14 mm | 6 mm
O=c1c2c3c(sc2nnn1-c1ccc(F)cc1)CCCC3 | 12.5 µg/mL (≈ 41.5 µM) | 8 mm | 12.5 µg/mL (≈ 41.5 µM) | 32 mm | 75 µg/mL (≈ 249 µM) | 6.75 µg/mL (≈ 22.4 µM) | 6.75 µg/mL (≈ 22.4 µM) | 32 mm | 12.5 µg/mL (≈ 41.5 µM) | 24 mm | 37.5 µg/mL (≈ 124 µM) | 10 mm | 26 mm | 8 mm
